Drawing on ChEMBL document CHEMBL2331506, “Design, synthesis, antiviral and cytostatic evaluation of novel isoxazolidine nucleotide analogues with a carbamoyl linker” (Bioorg Med Chem, 2013), this text covers inhibition and Activity for 6 compounds.

The subject of data set [1] is Human immunodeficiency virus 2. Description: Antiviral activity against Human immunodeficiency virus 2 ROD infected in human CEM cells assessed as reduction of virus-induced giant cell formation at 250 uM after 4 to 5 days. To be noted: CCRF-CEM. It counts as functional, organism-based. In a few lines: (§1)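 CEM cells at 3 × 10^5 cells/mL were infected with HIV at 100 CCID50 per mL in the presence of compound dilutions. They were held 4–5 days at 37 °C in humidified CO2. Syncytium (giant cell) formation was scored microscopically, and EC50 was taken as the concentration inhibiting giant cell formation by 50%.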

Data set [2] concerns Human alphaherpesvirus 1. Description: Antiviral activity against Herpes simplex virus 1 KOS infected in human HEL cells assessed as reduction of virus-induced cytopathogenicity at 250 uM. It counts as functional, organism-based. Put shortly: (§2)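 Confluent monolayers (HEL fibroblasts, Vero, or HeLa cells as listed) were infected with 100 CCID50 of virus in the presence of varying compound concentrations. Virus-induced cytopathicity or plaque formation was scored once cytopathicity was complete in untreated infected controls. EC50 was taken as the concentration reducing cytopathogenicity or plaque formation by 50%.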
In general terms: Cytopathic effects are the visible damage that an infection or toxin causes in cultured cells.

A further data set concerns HeLa. Description: Cytotoxicity against human HeLa cells assessed as alteration of cell morphology up to 100 uM by microscopic analysis. It counts as cell-based. Put shortly:
(§3)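 Uninfected host-cell cultures were exposed to compound and examined by microscopy. Cytotoxicity was expressed as the minimum cytotoxic concentration (MCC) causing a microscopically detectable alteration of normal cell morphology.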

Another data set concerns Feline coronavirus. Description: Antiviral activity against Feline coronavirus infected in cat CRFK cells assessed as reduction of virus-induced cytopathogenicity at 250 uM. Format: functional, organism-based.
The next data set deals with Influenza B virus. Kind of data set: Antiviral activity against Influenza B virus infected in dog MDCK cells assessed as reduction of virus-induced cytopathogenicity at 250 uM. It counts as functional, organism-based. In a few lines:
(§4)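 Confluent cell monolayers were infected with 100 CCID50 of virus while exposed to varying compound concentrations. Cytopathicity was scored once it was complete in untreated infected controls. EC50 was taken as the concentration that reduced virus-induced cytopathogenicity by 50%.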

The next data set has as its system Felid alphaherpesvirus 1. Description: Antiviral activity against Feline herpes virus infected in cat CRFK cells assessed as reduction of virus-induced cytopathogenicity at 250 uM. Format: functional, organism-based.
Data set [3] concerns Vesicular stomatitis virus. Kind of data set: Antiviral activity against Vesicular stomatitis virus infected in human HEL cells assessed as reduction of virus-induced cytopathogenicity at 250 uM. It counts as functional, organism-based. Put shortly: as §4
Data set [4] in a line: Cytotoxicity against cat CRFK cells assessed as alteration of cell morphology up to 100 uM by microscopic analysis. Format: cell-based, Felis catus. In a few lines:
as §3

Data set [5] deals with Human immunodeficiency virus 1. Kind of data set: Antiviral activity against Human immunodeficiency virus 1 3B infected in human CEM cells assessed as reduction of virus-induced giant cell formation at 250 uM after 4 to 5 days. Format: functional, organism-based. As to conditions: CCRF-CEM. In a few lines: as §1
Data set [6] relates to Vesicular stomatitis virus. Description: Antiviral activity against Vesicular stomatitis virus infected in human HeLa cells assessed as reduction of virus-induced cytopathogenicity at 250 uM. Format: functional, organism-based. Put shortly:
as §4

The next data set deals with Sindbis virus. Description: Antiviral activity against Sindbis virus infected in african green monkey Vero cells assessed as reduction of virus-induced cytopathogenicity at 250 uM. Format: functional, organism-based. In a few lines: as §2
In a further data set the test system is Coxsackievirus B4. Kind of data set: Antiviral activity against Coxsackievirus B4 infected in african green monkey Vero cells assessed as reduction of virus-induced cytopathogenicity at 250 uM. It counts as functional, organism-based. Put shortly: as §2
For the next data set, the system named is HEL. Description: Cytotoxicity against human HEL cells assessed as alteration of cell morphology up to 100 uM by microscopic analysis. It counts as cell-based. Put shortly: as §3
In a further data set the test system is Punta Toro virus. Kind of data set: Antiviral activity against Punta Toro virus infected in african green monkey Vero cells assessed as reduction of virus-induced cytopathogenicity at 250 uM. Format: functional, organism-based. Put shortly: as §2
Data set [7] concerns Respiratory syncytial virus. Kind of data set: Antiviral activity against Respiratory syncytial virus long infected in human HeLa cells assessed as reduction of virus-induced cytopathogenicity at 250 uM. It counts as functional, organism-based. In a few lines:
as §2

In another data set the test system is Human alphaherpesvirus 2. Description: Antiviral activity against Herpes simplex virus 2 G infected in human HEL cells assessed as reduction of virus-induced cytopathogenicity at 250 uM. It counts as functional, organism-based. To be noted: strain G. In a few lines: as §2
Data set [8] deals with Human alphaherpesvirus 1. Description: Antiviral activity against thymidine kinase-deficient, ACV-resistant Herpes simplex virus 1 KOS infected in human HEL cells assessed as reduction of virus-induced cytopathogenicity at 250 uM. It counts as functional, organism-based. Put shortly:
as §4

For data set [9], the system named is Influenza A virus. Kind of data set: Antiviral activity against Influenza A virus H3N2 infected in dog MDCK cells assessed as reduction of virus-induced cytopathogenicity at 250 uM. It counts as functional, organism-based. In a few lines: as §4
The test system of a further data set is Vero. Kind of data set: Cytotoxicity against african green monkey Vero cells assessed as alteration of cell morphology up to 100 uM by microscopic analysis. Format: cell-based. As to conditions: chlorocebus sabaeus. In a few lines: as §3
The subject of the next data set is MDCK. Kind of data set: Cytotoxicity against dog MDCK cells assessed as alteration of cell morphology up to 100 uM by microscopic analysis. It counts as cell-based, Canis lupus familiaris. In a few lines: as §3
The test system of data set [10] is Mammalian orthoreovirus 1. Description: Antiviral activity against Reovirus 1 infected in african green monkey Vero cells assessed as reduction of virus-induced cytopathogenicity at 250 uM. Format: functional, organism-based. Put shortly:
as §2

The subject of data set [11] is Influenza A virus. Description: Antiviral activity against Influenza A virus H1N1 infected in dog MDCK cells assessed as reduction of virus-induced cytopathogenicity at 250 uM. It counts as functional, organism-based. In a few lines: as §4
Another data set has as its system Human respirovirus 3. Kind of data set: Antiviral activity against Parainfluenza virus 3 infected in african green monkey Vero cells assessed as reduction of virus-induced cytopathogenicity at 250 uM. It counts as functional, organism-based. In a few lines: as §2

The source made the active and inactive calls. The rule behind the calls is not given here.

On to `CCOP(=O)(OCC)[C@@H]1C[C@H](C(=O)Nc2cccc(Cl)c2)ON1C` (mixture of isomers), for which the inhibition result (in [1]; with Human alphaherpesvirus 1 [2]; in the data set on Feline coronavirus; in the data set on Influenza B virus; in the data set on Felid alphaherpesvirus 1; in [3]) was “inactive” throughout. In addition, the inhibition result (in data set [5]; in data set [6]; in the data set on Sindbis virus; in the data set on Coxsackievirus B4; with Punta Toro virus; in [7]) was “inactive” in each case. The inhibition result (in the data set on Human alphaherpesvirus 2; in the data set with Human alphaherpesvirus 1 [8]; in the data set on Influenza A virus [9]; in [10]; in the data set on Influenza A virus [11]; in the data set on Human respirovirus 3) was “inactive” each time. In addition, the Activity result (in the data set with HeLa; in data set [4]; in the data set on HEL; with Vero; in the data set with MDCK) was “Non-toxic” throughout.
`CCOP(=O)(OCC)[C@@H]1C[C@H](C(=O)Nc2ccc(Br)cc2)ON1C` (mixture of isomers): the inhibition result (in [1]; in the data set on Human alphaherpesvirus 1 [2]; with Feline coronavirus; with Influenza B virus; with Felid alphaherpesvirus 1; in data set [3]) was “inactive” in each case. In addition, the inhibition entry (in data set [5]; in [6]; in the data set with Sindbis virus; in the data set with Coxsackievirus B4; with Punta Toro virus; in data set [7]) was “inactive” each time. The inhibition entry (with Human alphaherpesvirus 2; in the data set on Human alphaherpesvirus 1 [8]; with Influenza A virus [9]; in data set [10]; in the data set on Influenza A virus [11]; with Human respirovirus 3) was “inactive” throughout. Also, the Activity result (with HeLa; in data set [4]; with HEL; in the data set on Vero; in the data set with MDCK) was “Non-toxic” in each case.
For the compound `CCOP(=O)(OCC)[C@H]1C[C@H](C(=O)Nc2cccc(Cl)c2)ON1C` (mixture of isomers), the inhibition entry (in data set [1]; with Human alphaherpesvirus 1 [2]; in the data set with Feline coronavirus; in the data set on Influenza B virus; in the data set with Felid alphaherpesvirus 1; in [3]) was “inactive” each time. The inhibition entry (in data set [5]; in [6]; in the data set on Sindbis virus; in the data set on Coxsackievirus B4; in the data set with Punta Toro virus; in data set [7]) was “inactive” each time. Also, the inhibition entry (in the data set on Human alphaherpesvirus 2; with Human alphaherpesvirus 1 [8]; with Influenza A virus [9]; in data set [10]; in the data set with Influenza A virus [11]; in the data set with Human respirovirus 3) was “inactive” in each case. Also, the Activity entry (with HeLa; in data set [4]; in the data set with HEL; with Vero; in the data set with MDCK) was “Non-toxic” in each case.
Consider `CCOP(=O)(OCC)[C@H]1C[C@H](C(=O)Nc2cccc([N+](=O)[O-])c2)ON1C` (mixture of isomers), for which the inhibition entry (in data set [1]; in the data set on Human alphaherpesvirus 1 [2]; in the data set with Feline coronavirus; in the data set on Influenza B virus; in the data set on Felid alphaherpesvirus 1; in data set [3]) was “inactive” each time. For the same compound, the inhibition entry (in data set [5]; in data set [6]; with Sindbis virus; in the data set on Coxsackievirus B4; in the data set on Punta Toro virus; in [7]) was “inactive” in each case. Also, the inhibition result (in the data set with Human alphaherpesvirus 2; in the data set with Human alphaherpesvirus 1 [8]; in the data set on Influenza A virus [9]; in data set [10]; in the data set on Influenza A virus [11]; with Human respirovirus 3) was “inactive” in each case. Also, the Activity entry (in the data set with HeLa; in [4]; in the data set on HEL; in the data set with Vero; in the data set on MDCK) was “Non-toxic” throughout.
In the case of `CCOP(=O)(OCC)[C@@H]1C[C@H](C(=O)Nc2cccc([N+](=O)[O-])c2)ON1C` (mixture of isomers), the inhibition entry (in [1]; in the data set on Human alphaherpesvirus 1 [2]; in the data set on Feline coronavirus; in the data set with Influenza B virus; in the data set on Felid alphaherpesvirus 1; in data set [3]) was “inactive” in each case. Moreover, the inhibition result (in data set [5]; in [6]; with Sindbis virus; in the data set with Coxsackievirus B4; in the data set with Punta Toro virus; in [7]) was “inactive” in each case. The inhibition result (with Human alphaherpesvirus 2; in the data set with Human alphaherpesvirus 1 [8]; in the data set with Influenza A virus [9]; in data set [10]; in the data set on Influenza A virus [11]; in the data set with Human respirovirus 3) was “inactive” each time. Moreover, the Activity entry (with HeLa; in [4]; in the data set on HEL; in the data set with Vero; in the data set on MDCK) was “Non-toxic” each time.
Turning to `CCOP(=O)(OCC)[C@H]1C[C@H](C(=O)Nc2ccc([N+](=O)[O-])cc2)ON1C` (mixture of isomers), the inhibition entry (in [1]; in the data set on Human alphaherpesvirus 1 [2]; in the data set on Feline coronavirus; in the data set on Influenza B virus; with Felid alphaherpesvirus 1; in data set [3]) was “inactive” in each case. Also, the inhibition result (in data set [5]; in data set [6]; in the data set on Sindbis virus; with Coxsackievirus B4; with Punta Toro virus; in [7]) was “inactive” in each case. Besides, the inhibition entry (in the data set with Human alphaherpesvirus 2; in the data set with Human alphaherpesvirus 1 [8]; with Influenza A virus [9]; in data set [10]; with Influenza A virus [11]; in the data set on Human respirovirus 3) was “inactive” each time. Further, the Activity result (with HeLa; in data set [4]; in the data set with HEL; in the data set with Vero; in the data set on MDCK) was “Non-toxic” each time.
